# Measurements from ChEMBL document CHEMBL1148307, “Non-peptidic small-molecule inhibitors of the single-chain hepatitis C virus NS3 protease/NS4A cofactor complex discovered by structure-based NMR screening” (J Med Chem, 2004).
# “And” between values parts separate entries of the source, which are not always exact repeats. Equal entries are not always repeated.
# Biological target: T1, NS3 (Hepatitis C virus, UniProt A3EZJ3)
# Experiment: Dissociation constant for HCV NS3 protease substrate binding site; protein precipitation at 1:2 compound [100 uM]/protein ratio
# Design: species or system Hepacivirus hominis
# Conditions: not given; call rule not given here
# Procedure, shortened: (§1)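 Uniformly 15N-labeled single-chain ns4a–ns3p, 0.2 mM, in 75 mM potassium phosphate pH 6.5, 20 mM DTT, 95/5% H2O/D2O, 0.015% sodium azide. Spectra were recorded with and without compound at several compound concentrations. KD and bound shift were fitted by nonlinear least squares to a single-site binding equation, with total compound and protein concentrations known.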
# T1 sequence (A3EZJ3 whole entry): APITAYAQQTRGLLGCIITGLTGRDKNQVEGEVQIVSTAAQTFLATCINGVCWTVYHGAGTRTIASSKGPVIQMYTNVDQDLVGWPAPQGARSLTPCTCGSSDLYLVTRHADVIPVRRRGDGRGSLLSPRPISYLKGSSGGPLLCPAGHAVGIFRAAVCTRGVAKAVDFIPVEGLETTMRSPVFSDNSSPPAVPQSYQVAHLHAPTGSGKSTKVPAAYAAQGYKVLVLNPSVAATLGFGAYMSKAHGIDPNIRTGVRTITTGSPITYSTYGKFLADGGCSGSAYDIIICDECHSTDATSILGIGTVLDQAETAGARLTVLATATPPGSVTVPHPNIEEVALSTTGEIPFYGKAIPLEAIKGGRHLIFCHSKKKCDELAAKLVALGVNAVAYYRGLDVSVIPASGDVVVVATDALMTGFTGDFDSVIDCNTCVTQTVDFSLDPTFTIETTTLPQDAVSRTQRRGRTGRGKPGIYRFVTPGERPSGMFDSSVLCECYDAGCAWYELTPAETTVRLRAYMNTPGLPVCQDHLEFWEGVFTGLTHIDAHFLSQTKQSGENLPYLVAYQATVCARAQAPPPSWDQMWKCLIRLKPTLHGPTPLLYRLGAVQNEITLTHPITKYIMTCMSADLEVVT
row,Kd,Structure (SMILES)
1,No Delta CS,CC(C)c1ccc(C(Cc2cc(I)c(O)c(I)c2)C(=O)O)cc1 (configuration not stated)
2,No Delta CS,O=C(O)C(Cc1cc(I)c(O)c(I)c1)c1ccc2ccccc2c1 (configuration not stated)
3,No Delta CS,O=C(O)C(Cc1cc(I)c(O)c(I)c1)c1ccc(-c2ccccc2)cc1 (configuration not stated)

# Biological target: T1, NS3
# Experiment: Dissociation constant for HCV NS3 protease substrate binding site
# Design: species or system Hepacivirus hominis
# Conditions: not given
# Procedure, shortened: as §1
row,Kd,Structure (SMILES)
1,Active,CC(C)(C)OC(=O)N[C@@H](Cc1cc(I)c(O)c(I)c1)C(=O)O
2,Not Active,Oc1c(I)cc(CCc2ccncc2)cc1I
3,Insoluble,COc1ccc(C(=O)c2cc(OC)ccc2C(=O)O)cc1
4,Not Active,CCOC(=O)C(Cc1cc(I)c(O)c(I)c1)c1ccccc1 (configuration not stated)
5,Active,CC(C)(C)OC(=O)N[C@H](Cc1cc(I)c(O)c(I)c1)C(=O)O
6,Insoluble,O=C(c1ccc(Cl)cc1)c1cccc(Cl)c1C(=O)O
7,Active,CC(=O)N[C@H](Cc1cc(I)c(O)c(I)c1)C(=O)O

# Same assay, conditions: read-out: Kd
row,Kd,Structure (SMILES)
1,300 µM,O=C(O)c1cc2cc(Cl)ccc2[nH]1 [5-CHLOROINDOLE-2-CARBOXYLIC ACID]
2,1600 µM,Cc1ccc(C(=O)c2ccccc2C(=O)O)cc1
3,690 µM,CC1(C(=O)Nc2ccc(O)c(C(F)(F)F)c2)CC1
4,> 8000 µM,O=C(O)C(Cc1cc([N+](=O)[O-])c(O)c([N+](=O)[O-])c1)c1ccccc1 (configuration not stated)
5,12000 µM,CN(C)C(=O)Nc1ccc(O)c(C(F)(F)F)c1
6,1700 µM,O=C(O)c1cc2ccccc2s1
7,1200 µM,Cc1ccc2[nH]c(C(=O)O)cc2c1
8,2200 µM,O=C(O)c1cc2cc(Cl)ccc2o1
9,800 µM,O=C(O)c1cc2c(Cl)cccc2[nH]1
10,> 20000 µM,COc1ccc(N)cc1NC(=O)c1ccc(N)cc1
11,400 µM,O=C(O)c1cc2ccc(Cl)cc2[nH]1
12,40000 µM,O=C(O)CCCc1ccc(C(=O)c2ccccc2C(=O)O)cc1
13,34000 µM,CCC(=O)Nc1ccc(O)cc1 [PARAPROPAMOL]
14,22000 µM,COc1ccc(NC(=O)c2ccccc2C(=O)O)cc1
15,> 100 µM,COc1ccc(NC(=O)C(C)(C)C)cc1
16,100000 µM,Cc1ccc(N)cc1NC(=O)c1ccc(N)cc1
17,> 5000 µM,Cc1ccc(C(=O)O)c(C(=O)c2ccc(O)cc2)c1
18,1400 µM,O=C(O)c1cc2cccc(Cl)c2[nH]1
19,200 µM,O=C(O)c1cc2cc(Br)ccc2[nH]1
20,420 µM,O=C(O)c1cc(I)c(O)c(I)c1
21,4000 µM,O=C(O)c1ccccc1C(=O)c1ccc(C(F)(F)F)cc1
22,12000 µM,O=C(O)c1cc2ccccc2[nH]1 [INDOLE-2-CARBOXYLIC ACID]
23,> 1600 µM,COc1c(I)cc(CC(C(=O)O)c2ccccc2)cc1I (configuration not stated)
24,> 10000 µM,COC(=O)c1cccc(C(=O)c2ccc(Cl)cc2)c1C(=O)O
25,> 600 µM,O=C(O)c1cc(Br)ccc1C(=O)c1ccc(O)cc1

row,Kd,Structure (SMILES)
1,~1.9 µM,c1ccc2c(c1)NC1SCCCN21 (configuration not stated)
2,~4000 µM,O=C(O)c1ccccc1C(=O)c1ccc(F)cc1
3,140 µM,O=C(O)CCCc1cc(I)c(O)c(I)c1
4,> 210000 µM,CNC(=O)Nc1ccc(C(=O)O)cc1
5,8000 µM,CON(C)C(=O)Nc1ccc(O)c(C(F)(F)F)c1
6,4000 µM,COc1ccc2[nH]c(C(=O)O)cc2c1
7,110 µM,O=C(O)C(Cc1cc(I)c(O)c(I)c1)c1ccccc1 (configuration not stated) [IODOALPHIONIC ACID]
8,55000 µM,O=C(CCCl)Nc1ccc(O)cc1
9,> 20000 µM,COc1ccc(C(=O)C2CC2)cc1
10,> 20000 µM,CC(=O)c1ccc(OCC(=O)O)cc1
11,> 8000 µM,Nc1ccc(CC(C(=O)O)c2ccccc2)cc1 (configuration not stated)
12,40 µM,O=C(O)CC(c1ccccc1)c1cc(I)c(O)c(I)c1 (configuration not stated)
13,6400 µM,O=C(O)c1cc2ccccc2o1
14,17000 µM,CC(C)C(=O)Nc1ccc(O)cc1
15,> 30 µM and ~20 µM,Nc1ccc(C(=O)c2ccccc2)cc1
16,> 110000 µM,COc1ccc(NC(=O)CCC(=O)O)cc1
17,> 10000 µM,CN(C)C(=O)c1cccc(C(=O)c2ccc(Cl)cc2)c1C(=O)O
18,> 7000 µM,O=C(O)c1ccccc1Cc1ccc(O)cc1
19,> 60000 µM,COc1ccc(NC(=O)C2(C)CC2)cc1
20,4000 µM,O=C(O)Cc1ccccc1C(=O)c1ccc(Cl)cc1
21,> 8000 µM,O=C(O)COc1c(I)cc(CC(C(=O)O)c2ccccc2)cc1I (configuration not stated)
22,> 250 µM,O=C(/C=N/O)Nc1ccc(C(=O)O)cc1
23,8400 µM,CC1(C(=O)Nc2ccc(O)cc2)CC1
24,> 40000 µM,Nc1ccc(C(=O)O)cc1 [AMINOBENZOIC ACID]
25,~3 µM,O=C(O)c1ccccc1C(=O)c1ccc(Cl)cc1

row,Kd,Structure (SMILES)
1,2.9 µM,O=C(O)c1cc2cc(F)ccc2[nH]1 [5-FLUOROINDOLE-2-CARBOXYLIC ACID]
2,> 20 µM,COc1ccc(C(=O)c2ccc[nH]2)cc1
3,> 7000 µM,O=C(O)c1ccccc1Cc1ccc(Cl)cc1
4,1000 µM,COc1ccc(C(=O)c2ccccc2C(=O)O)cc1
5,> 2500 µM,COC(=O)[C@H](N)Cc1cc(I)c(O)c(I)c1
6,8000 µM,CC(C)C(=O)Nc1ccc(O)c(C(F)(F)F)c1
7,> 8000 µM,O=C(O)C(Cc1ccc(O)cc1)c1ccccc1 (configuration not stated)
8,90 µM,O=C(O)CCc1cc(I)c(O)c(I)c1
9,> 20000 µM,CC(=O)c1ccc(OCCC(=O)O)cc1
10,> 10000 µM,O=C(O)c1ccc(O)cc1C(=O)c1ccc(O)cc1
11,8000 µM,COc1ccc2sc(C(=O)O)cc2c1
12,~230 µM,Nc1cc(O)nc(-c2cc(I)c(O)c(I)c2)n1
13,7000 µM,O=C(O)c1ccccc1Oc1ccc(Cl)cc1
14,> 8000 µM,O=C(O)C(Cc1cc(Br)c(O)c(Br)c1)c1ccccc1 (configuration not stated)
15,20000 µM,Nc1ccc(C(=O)Nc2ccc(Cl)c(N)c2)cc1
16,70000 µM,Nc1ccc(C(=O)c2cccnc2N)cc1
17,> 8000 µM,COc1ccc(CC(C(=O)O)c2ccccc2)cc1 (configuration not stated)
18,1600 µM,O=C(O)c1ccccc1C(=O)c1ccc(O)cc1
19,7000 µM,O=C(O)c1ccccc1Oc1ccc(F)cc1
20,> 10000 µM,O=C(O)c1ccccc1C(=O)c1cccc(Cl)c1
21,> 20000 µM,Cc1ccc(NC(=O)c2ccc(N)cc2)c(N)c1
22,> 20000 µM,Nc1ccc(C(=O)c2ccc(N)cc2)cc1
23,70000 µM,COc1ccc(NC(=O)C(C)C)cc1
24,1000 µM,O=C(O)c1cc2cccc(Br)c2[nH]1

row,Structure (SMILES),Kd
1,Cn1c(C(=O)O)cc2ccccc21,8100 µM
2,O=C(O)C(F)(F)C(F)(F)C(=O)O,~5.2 µM

# Biological target: T1, NS3
# Experiment: Inhibition constant for HCV NS3 protease substrate binding site
# Design: species or system Hepacivirus hominis
# Conditions: not given
row,Ki [µM],Structure (SMILES)
1,310,CC(C)(C)OC(=O)N[C@@H](Cc1cc(I)c(O)c(I)c1)C(=O)O
2,600,O=C(O)c1cc(I)c(O)c(I)c1
3,180,O=C(O)CCCc1cc(I)c(O)c(I)c1
4,140,O=C(O)C(Cc1cc(I)c(O)c(I)c1)c1ccccc1 (configuration not stated) [IODOALPHIONIC ACID]
5,100,O=C(O)CC(c1ccccc1)c1cc(I)c(O)c(I)c1 (configuration not stated)
6,260,CC(C)(C)OC(=O)N[C@H](Cc1cc(I)c(O)c(I)c1)C(=O)O
7,80,O=C(O)CCc1cc(I)c(O)c(I)c1
8,650,Cc1ccc(S(=O)(=O)NNC(=S)c2ccccc2)cc1
9,0.8,O=C(N[C@@H](Cc1cc(I)c(O)c(I)c1)C(=O)O)OCCCOc1ccc(C(=O)c2ccccc2C(=O)O)cc1
10,1,CC(C)(C)OC(=O)c1ccccc1C(=O)c1ccc(OCCCOC(=O)N[C@@H](Cc2cc(I)c(O)c(I)c2)C(=O)OC(C)(C)C)cc1
11,210,CC(=O)N[C@H](Cc1cc(I)c(O)c(I)c1)C(=O)O
